From PubChem BioAssay
EP2 antag: blocks the human prostaglandin E2 receptor EP2; P43116; C6 glioma cells expressing human EP2, cAMP TR-FRET; cells stimulated with saturating PGE2; inhibition, % at 25 µM; actives 0.52% (n = 260,000); AID 1422;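 active means percent inhibition above 40 after rounding to a whole number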;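 further: rat C6 glioma host cells with rolipram phosphodiesterase inhibitor present; the protocol text gives 20 µM as final concentration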
Target sequence (P43116 whole entry, looked up): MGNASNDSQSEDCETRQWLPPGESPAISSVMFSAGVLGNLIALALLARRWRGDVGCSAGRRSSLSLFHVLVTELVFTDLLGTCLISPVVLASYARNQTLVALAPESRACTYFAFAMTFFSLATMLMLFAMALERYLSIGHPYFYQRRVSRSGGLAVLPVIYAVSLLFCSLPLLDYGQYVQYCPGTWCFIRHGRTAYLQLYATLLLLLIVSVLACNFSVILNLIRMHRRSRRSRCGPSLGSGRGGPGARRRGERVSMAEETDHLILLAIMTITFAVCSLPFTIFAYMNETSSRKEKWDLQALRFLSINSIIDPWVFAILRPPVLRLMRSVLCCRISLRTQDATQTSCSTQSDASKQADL
MC4R barr agon: activates human MC4R beta-arrestin recruitment; U2OS MC4R beta-arrestin complementation, luminescence; percent of melanotan II response, DMSO zero; activation, % at 8.9 µM; actives 0.98% (n = 360,000); AID 540308;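 active means activation above a per-plate cutoff, the mean activation of sample wells on that plate plus 3 SD, cut at about 8% in these data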
T cell modulator: T cell immune modulation candidate | response (vesicle binding), % at 7 µM | 2C CD8+ T cell-vesicle binding, flow cytometry; active compounds read low | actives 0.068% (n = 330,000) | AID 2052;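 active means response, share of CD8 T cells binding vesicles, and their 90th percentile fluorescence all below set limits, cut at about 80% in these data, passing the limit was not always enough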;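 further: values below 100% mean blocked vesicle binding to the CD8+ T cells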
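Material: murine 2C transgenic CD8+ T lymphocytes / Also added: QL9-peptide-loaded Drosophila micro-vesicles bearing Ld, ICAM-1 and B7-1 / Schedule: binding step 1.5 h, 37 °C, antibody labelling 20 min, ice / Signal: flow cytometry, PE anti-B7-1 (FL2) versus Alexa647 anti-CD8 (FL8), PFA-fixed / Evaluation: percent CD8+ FL2 mean versus row control / Benchmarks: naked versus QL9-loaded vesicles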
MC4R antagonist: human MC4R antagonism in cAMP assay | MC4R-expressing cells, MTII-stimulated cAMP, LANCE TR-FRET | actives 0.48% (n = 360,000) | P32245 | inhibition, % at 6.5 µM;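 active means inhibition above its plate's cutoff, the mean of tested wells on that plate plus 3 SD, cut at about 29% in these data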
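Material: human MC4R-expressing U2OS cells. Probe or stimulus: Melanotan II challenge. Dosing: 6.5 µM single dose. Times: 30-min compound, 1-h challenge, 1-h detection, room temperature. Technique: TR-FRET with Eu-cAMP and labeled anti-cAMP, 671 nm. Replication: singlicate.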
EP2 modulator: EP2 receptor (human) modulation. EP2-expressing cells, cAMP HTRF FRET, PGE2 co-stimulation. induction, % at 25 µM. actives 0.83% (n = 260,000);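 active means compounds whose cAMP rise, as percent of the full-agonist control response, exceeds 60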;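 further: rat C6 glioma line stably carrying human EP2 under a CMV promoter; the protocol text gives 20 µM as final concentration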
Exocytosis inh: lytic granule exocytosis inhibition; AID 651702; TALL-104 LAMP-1 surface exposure, flow cytometry; cells stimulated with thapsigargin and PMA; actives 0.66% (n = 360,000); inhibition, % at 10 µM;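 active means inhibition above about 55%, limit read from the data; inconclusive means no clear call, values can overlap the other calls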
EP2 cAMP induct: human EP2 receptor cAMP induction, negative in counter-screens; shares compounds with EP2 modulator; actives 47% (n = 1,300); C6 glioma EP2 cells, cAMP HTRF induction; plus low (about EC15) PGE2 agonist; calls only at 20 µM (by protocol); AID 1080;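 active means cAMP induction above 50% in the main assay while under 30% in all four parallel counter assays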;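 further: rat C6 glioma cells stably expressing human EP2 receptor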
Of the large screens only hits and unclear results are named; the others gave an inactive call (follow-up assays come after a bar, where shown). Hits are enriched below; roughly 2.6% of the tested compounds scored in any of these assays.

CC(=O)N(CCS(=O)(=O)c1ccc(Cl)cc1)Cc1cccs1	none (no result: T cell modulator)
CCOC(=O)c1c(NC(=O)CN2CCN(C(=O)c3ccco3)CC2)sc2c1CCCC2	none (no result: EP2 antag) | EP2 cAMP induct inactive
Clc1ccc(-c2nn3c(-c4ccccc4)nnc3s2)cc1	EP2 modulator 73 | EP2 cAMP induct active
Cc1cc(C)c(NC(=O)CSc2nnc(-c3ccco3)n2N)c(C)c1	none
O=C(Nc1cccc(Cl)c1)NC1CCN(C2CCCCC2)C1 (configuration not stated)	none (no result: EP2 antag, EP2 modulator)
CCOC(=O)C1CCN(c2c(C(=O)c3ccccc3)cnc3ccc(CC)cc23)CC1	EP2 modulator 77 | EP2 cAMP induct inactive
Clc1ccc(-c2cc(COc3ccccc3)on2)cc1	none
O=C(O)c1cccnc1SCC(=O)C12CC3CC(CC(C3)C1)C2	none
CCOC(=O)C(Cc1c(F)cccc1F)(NC(C)=O)C(=O)OCC	none
COc1ccc(CNC(=O)C23CN(Cc4ccccc4)CC2C(c2ccc([N+](=O)[O-])cc2)=NO3)cc1 (configuration not stated)	none (no result: T cell modulator)
CCC(c1nnnn1C1CCCC1)N(Cc1cccs1)Cc1cc2cc(C)ccc2[nH]c1=O (configuration not stated)	EP2 modulator 84.1 | EP2 cAMP induct inactive
Cc1sc(NC(=O)CN2CCOCC2)c(C(=O)c2ccccc2)c1C	EP2 modulator 69.0 | EP2 cAMP induct inactive
CCCCc1ccc(-n2c(Cc3cccs3)n[nH]c2=S)cc1	EP2 modulator 71 | EP2 cAMP induct active
C=C(C)Cn1c(C)cc(C)c(S(=O)(=O)c2cccc(C)c2)c1=O	EP2 modulator 90 | EP2 cAMP induct active
CC1CCN(c2ccccc2NC(=O)c2ccc(C#N)cc2F)CC1	none | EP2 cAMP induct active
C(=N/n1c2ccccc2c2ccccc21)/c1ccco1	EP2 modulator 65 | EP2 cAMP induct active
CCOC(=O)c1sc2nc(NC(=O)C3CC3)sc2c1C	none
CCOC1(OCC)C(c2ccc(N)cc2)C(C#N)(C#N)C1(OCC)OCC (configuration not stated)	EP2 modulator 76 | EP2 cAMP induct active
Cc1c(C(=O)Nc2cccc3cccnc23)oc2ccccc12	EP2 modulator 65 | EP2 cAMP induct active
CCSc1nc2c(c(=O)[nH]c(=O)n2C)n1Cc1ccc(Cl)cc1	EP2 modulator 66 | EP2 cAMP induct inactive
CCC(=O)Oc1ccc2c(C)cc(=O)oc2c1C(=O)c1ccccc1	EP2 modulator 69.2 | EP2 cAMP induct inactive
CCO[C@@H]1c2c(ccc3ccc(=O)oc23)OC(C)(C)[C@H]1O	none (no result: EP2 antag, EP2 modulator)
Cc1ccc(S(=O)(=O)N2CCOCC2)cc1C(=O)NC1CCCCCC1	none (no result: EP2 antag, EP2 modulator)
Cc1ccc(Nc2nc(CSc3nnc(-c4ccccc4C)n3C)cs2)cc1	EP2 modulator 70.8 | EP2 cAMP induct active
Brc1cccc(-c2nnc(SCc3ccon3)n2-c2ccccc2)c1	none | EP2 cAMP induct inactive
Cc1ccc2nc(NC(=O)C3CCN(c4ncnc5sc(C)c(C)c45)CC3)sc2c1	none (no result: EP2 antag, EP2 modulator)
Cc1ccc(N(Cc2ccccc2)Cc2ccccc2)cc1	none (no result: MC4R barr agon, T cell modulator, MC4R antagonist, Exocytosis inh) | EP2 cAMP induct inactive
O=C(NCc1ccc(F)cc1)C1CCCN1C(=O)Nc1ccc(F)cc1 (configuration not stated)	none (no result: EP2 antag, EP2 modulator)
Cc1ccc(S(=O)(=O)N2CCOCC2)cc1NC(=O)COC(=O)c1cc[n+]([O-])cc1	none (no result: EP2 antag, EP2 modulator)
O=C(/C=C/c1ccc(Cl)cc1)Nc1ccc(N2CCOCC2)cc1	none
Cc1ccc(S(=O)(=O)Nc2ccc(-n3cnnn3)cc2)cc1	none (no result: EP2 antag, EP2 modulator)
O=C(/C(=C/O)N=Nc1ccccc1)c1cccs1	EP2 modulator 81.1 | EP2 cAMP induct active
